SUMO Mot1 rescue: inhibitors of SUMOylation pathway: yeast Mot1-301 growth rescue. growth rescue, % at 18.8 µM. S. cerevisiae Mot1-301 growth rescue, ATP luminescence, 38.5C; percent above DMSO median, 100 means doubled. 1% of 320,000 active;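 active = every valid replicate shows activation above 250% relative to neutral control wells; inactive = the rest, any valid replicate at or below 250%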;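 also: OY570 slx delta 5 strain wells were the positive control but not used for scaling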
cardiac RTF act: increases calcium sensitivity of human cardiac regulated thin filaments | 0.24% of 340,000 active | activation, % at 7.2 µM | IANBD-labeled TnC RTF fluorescence at EC20 calcium; 0% EC20 calcium, 100% full calcium | AID 493008;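 active = activation above the mean over all tested compounds plus 3 SD, cut at about 30% in these data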;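 also: rise in fluorescence read as greater calcium sensitivity of cardiac thin filaments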
UCH37 DUB inh: human UCH37 deubiquitinating enzyme inhibition. Q9Y5K5. purified proteasome/UCH37, Ub-AMC cleavage fluorescence. inhibition, % (concentration not given with the values). 0.33% of 330,000 active. AID 588478;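 active = mean inhibition over replicate wells above about 20%, limit read from the data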;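 also: 0% = compound-free wells with enzyme and 100% = wells lacking proteasome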
Target sequence (Q9Y5K5 whole entry, looked up): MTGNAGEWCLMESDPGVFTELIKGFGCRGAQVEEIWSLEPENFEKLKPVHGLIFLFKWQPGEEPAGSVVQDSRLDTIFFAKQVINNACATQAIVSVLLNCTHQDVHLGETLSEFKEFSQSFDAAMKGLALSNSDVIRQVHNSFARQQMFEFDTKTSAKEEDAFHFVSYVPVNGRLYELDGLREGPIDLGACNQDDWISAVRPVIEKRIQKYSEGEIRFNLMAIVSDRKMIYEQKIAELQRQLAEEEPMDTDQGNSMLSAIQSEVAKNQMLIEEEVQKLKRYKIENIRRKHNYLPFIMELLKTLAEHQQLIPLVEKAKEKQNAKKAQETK
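System: Proteasome-associated human UCH37 deubiquitinase; Input: 0.15 nM proteasome in added enzyme buffer; Also added: Ub-AMC substrate from 1 µM stock; Incubation: 30 min compound-proteasome preincubation then 25 min substrate reaction, room temperature; Detection: fluorescence, ex 355 nm, em 460 nm; Read-out: % inhibition of Ub-AMC cleavage fluorescence; Benchmarks: no-proteasome and no-compound wells.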
ARNT-TACC3 inh: ARNT/TACC3 interaction disruption. 0.66% of 390,000 active. AID 623870. AlphaScreen His-ARNT PAS-B/GST-TACC3 binding, luminescence; TACC3 fragment carries E629A point mutation. Q9Y6A5. inhibition, % at 9.99 µM;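 active = mean inhibition of replicates at least 50% and at least half of replicates each reaching 50%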;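 also: 0% = complete ARNT plus TACC3 wells and 100% = ARNT alone without TACC3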
Efflux pump inh: antifungal efflux pump inhibition, Nile Red retention; S. cerevisiae Candida pump triplex; AID 485275; 0.44% of 330,000 active; inhibition, % at 10 µM;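 active = plate passing quality check with inhibition over a set limit, or well fluorescence over plate mean plus 4 SD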;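 also: Nile Red retained in pooled yeast measured as flow cytometry median fluorescence; 0% = buffer negative control and 100% = Enniatin B positive control; higher means more Nile Red kept so more efflux inhibition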
Cardiac RTF inh: cardiac RTF calcium desensitization. IANBD-labeled cardiac RTF, Ca2+ fluorescence. inhibition, % at 7.15 µM. 0.12% of 340,000 active. AID 493244;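 active = inhibition above the mean inhibition of all tested compounds plus 3 SD, cut at about 17% in these data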;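 also: assay run at fixed EC70 calcium of 1.6 mM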
An asterisk follows results filed as active. Most compounds without a hit are left out; they make up all but 2.1% or so of the library.

Screening CCCOc1ccc(N)cc1N returned SUMO Mot1 rescue 2, cardiac RTF act 32*, UCH37 DUB inh 6, ARNT-TACC3 inh -2, Efflux pump inh 0 and Cardiac RTF inh -47.
`CC(/C=C/c1ccc(N(C)C)cc1)=N/N=C1/NC(=O)CC(C(=O)Nc2ccc(Cl)cc2)S1` (stereo not drawn) gave SUMO Mot1 rescue 1, cardiac RTF act 32*, UCH37 DUB inh 0, ARNT-TACC3 inh -2, Efflux pump inh 0 and Cardiac RTF inh -5.
For CCOc1ccc(NS(=O)(=O)c2ccc(C(=O)NCc3ccncc3)cc2)cc1 the results were SUMO Mot1 rescue 18, cardiac RTF act -1, UCH37 DUB inh 1, ARNT-TACC3 inh 2, Efflux pump inh 0 and Cardiac RTF inh 1.
Screening NC(=S)NNc1cccc2cccnc12 returned SUMO Mot1 rescue 97, cardiac RTF act 1, UCH37 DUB inh 5, ARNT-TACC3 inh 65*, Efflux pump inh 0 and Cardiac RTF inh -8.
O=C(CC1SC(=Nc2ccccc2)N(CCCCO)C1=O)NCc1ccccc1 (stereo not drawn) was read as SUMO Mot1 rescue -3, cardiac RTF act 4, UCH37 DUB inh 26*, ARNT-TACC3 inh 1, Efflux pump inh 0 and Cardiac RTF inh -5.
CCOC(=O)c1c(NC(=O)C2C3C=CC(CC3)C2C(=O)O)sc(C)c1C (stereo not drawn) was read as SUMO Mot1 rescue 298*, cardiac RTF act -5, ARNT-TACC3 inh -2, Efflux pump inh 0 and Cardiac RTF inh -13.
Screening O=S(=O)(Nc1cccc2ncccc12)c1cccs1 returned SUMO Mot1 rescue 19, cardiac RTF act -3, UCH37 DUB inh 0, ARNT-TACC3 inh 58*, Efflux pump inh 0 and Cardiac RTF inh -2.
CCn1c(=O)c(C(=O)CN2CCCc3ccccc32)c(N)n(Cc2ccccc2)c1=O was read as SUMO Mot1 rescue 141, cardiac RTF act 31*, UCH37 DUB inh 1, ARNT-TACC3 inh 6, Efflux pump inh 0 and Cardiac RTF inh -67.
For CC(=NNC(=O)c1ccc(Cl)cc1Cl)c1cccnc1 the results were UCH37 DUB inh 1.
NC(=S)NN=Cc1coc2ccc(F)cc2c1=O was read as UCH37 DUB inh 2.
For CC(Nc1cccc2ccccc12)C(=O)N/N=C/c1ccccn1 (stereo not drawn) the results were SUMO Mot1 rescue 63, cardiac RTF act 10, ARNT-TACC3 inh 67*, Efflux pump inh 0 and Cardiac RTF inh -20.
C[C@H](CO)N1C[C@H](C)[C@H](CN(C)C(=O)Nc2ccc(F)cc2)OCCCC[C@H](C)Oc2ccc(NS(=O)(=O)c3ccc(Cl)cc3)cc2C1=O was read as ARNT-TACC3 inh -6.
`CCCCC[C@H](O)/C=C/[C@H]1[C@H](O)CC(=O)[C@@H]1CCCCCCC(=O)O` gave SUMO Mot1 rescue 9 and Efflux pump inh 0.
`c1ccc(-c2sc3ccccc3c2-c2ccc(OCCN3CCOCC3)cc2)cc1` gave SUMO Mot1 rescue 407*, cardiac RTF act -3, UCH37 DUB inh -1, ARNT-TACC3 inh -1, Efflux pump inh 0 and Cardiac RTF inh -4.
Screening O=C(OCCN1C(=O)c2cccc3c(N4CCOCC4)ccc(c23)C1=O)c1ccc(Cl)cc1Cl returned SUMO Mot1 rescue -6, cardiac RTF act 192*, UCH37 DUB inh -15, ARNT-TACC3 inh -15, Efflux pump inh 0 and Cardiac RTF inh -268.
`O=S(=O)(NC1CCN(Cc2ccccc2)CC1)c1ccc2ccccc2c1` gave SUMO Mot1 rescue 322*, cardiac RTF act -3, UCH37 DUB inh -1, ARNT-TACC3 inh 1, Efflux pump inh 0 and Cardiac RTF inh -4.
COC(=O)NN=Cc1cn(CCOc2ccc(OC)cc2)c2ccccc12 was read as UCH37 DUB inh 3.
Screening O=c1cc(-c2ccccc2)oc2cc(O)c(O)c(O)c12 returned cardiac RTF act 2, UCH37 DUB inh 9, ARNT-TACC3 inh 18, Efflux pump inh 0 and Cardiac RTF inh 2.
Screening O=C(NN=CC1C(c2ccccc2)C1(Cl)Cl)c1cccc(Br)c1 (stereo not drawn) returned UCH37 DUB inh -6.
For CCCc1c(C(=O)NN=Cc2ccc(C)s2)nnn1-c1nonc1N the results were UCH37 DUB inh 1.
Screening COC(=O)c1ccccc1NC(=S)N(Cc1ccc2c(c1)OCO2)Cc1cc2ccc(C)cc2[nH]c1=O returned SUMO Mot1 rescue 345, cardiac RTF act 11, UCH37 DUB inh 2, ARNT-TACC3 inh -10, Efflux pump inh 0 and Cardiac RTF inh -8.
Screening CCCCC[C@@H]1C=C(C(=O)O)[C@H](c2ccc(CC)cc2)N1S(=O)(=O)c1ccc(C)cc1 returned SUMO Mot1 rescue 354*, cardiac RTF act -12, UCH37 DUB inh 3, ARNT-TACC3 inh -3, Efflux pump inh 0 and Cardiac RTF inh 0.
For CSc1nc(N(C)NC(=O)c2ccc(Cl)cc2)c2ccccc2n1 the results were SUMO Mot1 rescue 334*, cardiac RTF act 5, UCH37 DUB inh -2, ARNT-TACC3 inh -4, Efflux pump inh 0 and Cardiac RTF inh -11.
`O=C1C(Cl)=C(Nc2ccccc2)C(=O)c2ccccc21` gave SUMO Mot1 rescue 50, cardiac RTF act -11, UCH37 DUB inh 6, ARNT-TACC3 inh 2, Efflux pump inh 0 and Cardiac RTF inh -5.
Screening CC1CCCCN1C(=O)c1cc(F)c(F)cc1Cl (stereo not drawn) returned SUMO Mot1 rescue 12, cardiac RTF act 0, UCH37 DUB inh -1, ARNT-TACC3 inh 4, Efflux pump inh 0 and Cardiac RTF inh -6.
For CCOC(=O)C1CCCN(Cc2nc(N)nc(Nc3ccc(OC)cc3)n2)C1 (stereo not drawn) the results were SUMO Mot1 rescue -15, cardiac RTF act -1, UCH37 DUB inh 3, ARNT-TACC3 inh 31*, Efflux pump inh 0 and Cardiac RTF inh -5.
`O=C(/C=C/c1cccs1)N1CCC2(CC1)Oc1ccc(Cl)cc1C(=O)C21CC(c2ccccc2)=NO1` (stereo not drawn) gave SUMO Mot1 rescue -21, cardiac RTF act 1, UCH37 DUB inh 0, ARNT-TACC3 inh 24*, Efflux pump inh 0 and Cardiac RTF inh -4.
`COc1ccc(-n2c(SCC(=O)N3CCOCC3)nc(O)c(Cc3ccccc3)c2=O)cc1` gave SUMO Mot1 rescue 123, cardiac RTF act 1, UCH37 DUB inh 30*, ARNT-TACC3 inh -1, Efflux pump inh 0 and Cardiac RTF inh -23.
CCOC(=O)CC(C)(C)C(C)=NNc1ccc([N+](=O)[O-])cc1[N+](=O)[O-] was read as UCH37 DUB inh 6.
CO[C@@H]1CN(C)C(=O)c2ccc(NS(=O)(=O)c3ccc(C)cc3)cc2OC[C@@H](C)N(Cc2ccccn2)C[C@H]1C was read as ARNT-TACC3 inh active.
For CC(C)(C)n1nnnc1C(c1cccc(C#N)c1)N1CCN2CCCC2C1 (stereo not drawn) the results were SUMO Mot1 rescue 228, cardiac RTF act 4, UCH37 DUB inh 2, ARNT-TACC3 inh -2, Efflux pump inh 0 and Cardiac RTF inh 1.
Screening Cc1ccc(-n2c(Cc3cccs3)nnc2SCC(=O)Nc2ccc(S(N)(=O)=O)cc2)cc1 returned SUMO Mot1 rescue -11, cardiac RTF act -3, UCH37 DUB inh 0, ARNT-TACC3 inh 26, Efflux pump inh 0 and Cardiac RTF inh -5.
Screening CC(=O)N/N=C/c1cc(C(C)C)cc(/C=N/NC(C)=O)c1O returned SUMO Mot1 rescue 24, cardiac RTF act 10, ARNT-TACC3 inh 72*, Efflux pump inh 0 and Cardiac RTF inh -17.

High-throughput results as filed in PubChem.
